We go through two compounds from ChEMBL document CHEMBL1126822, “7 alpha-Methyl- and 11 beta-ethoxy-substitution of [125I]-16 alpha-iodoestradiol: effect on estrogen receptor-mediated target tissue uptake” (J Med Chem, 1993).

Conditions in all cases: in vivo
The subject of data set [1] is Rattus norvegicus. Put plainly: Tissue uptake (blood) of [125I]- after administration of [125I]-labeled compound to immature female rats (n=3) in the absence of 60 microg coinjected estradiol after 24 hours. Format: ADME, organism-based. An outline of the steps: (§1)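 Immature female Fischer rats, 24 days old, 55-60 g, unanesthetized in retention cages, given HPLC-purified 125I-labeled steroid (3 μCi, 111 kBq) via lateral tail vein in 200 μL of 9% ethanol-saline with 1% Tween-80. The blocking group was coinjected with 60 μg unlabeled estradiol and sampled at 1 h. Animals were killed under ether at 0.5-24 h. Tissues were KCl-washed, blotted, weighed and gamma-counted. Results are % ID/g, with variation as small-sample-corrected %CV.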

Data set [2] deals with Rattus norvegicus. Put plainly: Tissue uptake (brain) of [125I]- after administration of [125I]-labeled compound to immature female rats (n=4) in the absence of 60 microg coinjected estradiol after 2 hours. Format: ADME, organism-based. An outline of the steps:
as §1

In data set [3] the test system is Rattus norvegicus. Put plainly: Tissue uptake (uterus) of [125I]- after administration of [125I]-labeled compound to immature female rats (n=3) in the absence of 60 microg coinjected estradiol after 0.5 hours. Format: ADME, organism-based. An outline of the steps: (§2)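 Immature female Fischer rats, 24 days old, 55-60 g, unanesthetized in retention cages, got HPLC-purified n.c.a. 125I-labeled steroid (3 μCi, 111 kBq) by lateral tail vein. Dose was given in 200 μL saline with 9% ethanol and 1% Tween-80. Deep ether anesthesia, axillary artery cut; tissues KCl-washed, blotted, weighed, gamma-counted as % ID/g; variation as small-sample-corrected %CV.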

Data set [4] relates to Rattus norvegicus. Put plainly: Tissue uptake (kidneys) of [125I]- after administration of [125I]-labeled compound to immature female rats (n=4) in the absence of 60 microg coinjected estradiol and 5 hours. Format: ADME, organism-based, Kidney. An outline of the steps:
as §1

In data set [5] the test system is Rattus norvegicus. Put plainly: Tissue uptake (brain) of [125I]- after administration of [125I]-labeled compound to immature female rats (n=3) in the absence of 60 microg coinjected estradiol after 24 hours. Format: ADME, organism-based. The method, boiled down:
as §1

The test system of data set [6] is Rattus norvegicus. Put plainly: Tissue uptake (brain) of [125I]- after administration of [125I]-labeled compound to immature female rats (n=3) in the absence of 60 microg coinjected estradiol after 0.5 hours. Format: ADME, organism-based. An outline of the steps: as §1
For data set [7], the system named is Rattus norvegicus. Put plainly: Tissue uptake (brain) of [125I]- after administration of [125I]-labeled compound to immature female rats (n=5) in the absence of 60 microg coinjected estradiol after 1 hour. Format: ADME, organism-based. The method, boiled down:
as §1

In data set [8] the test system is Rattus norvegicus. Put plainly: Tissue uptake (uterus) of [125I]- after administration of [125I]-labeled compound to immature female rats (n=3) in the absence of 60 microg coinjected estradiol. (0.5 hours after injection) (% coefficient of variation). Format: ADME, organism-based. An outline of the steps:
as §2

In data set [9] the test system is Rattus norvegicus. Put plainly: Tissue uptake (plasma) of [125I]- after administration of [125I]-labeled compound to immature female rats (n=3) in the presence of 60 microg coinjected estradiol after 1 hour. Format: ADME, organism-based. The method, boiled down: as §1
Data set [10] concerns Rattus norvegicus. Put plainly: Tissue uptake (blood) of [125I]- after administration of [125I]-labeled compound to immature female rats (n=3) in the absence of 60 microg coinjected estradiol. (24 hours after injection) (% coefficient of variation). Format: ADME, organism-based. The method, boiled down: as §1
Data set [11] deals with Rattus norvegicus. Put plainly: Tissue uptake (blood) of [125I]- after administration of [125I]-labeled compound to immature female rats (n=4) in the absence of 60 microg coinjected estradiol. (5 hours after injection) (% coefficient of variation). Format: ADME, organism-based. The method, boiled down:
as §1

Data set [12] concerns Rattus norvegicus. Put plainly: Tissue uptake (plasma) of [125I]- after administration of [125I]-labeled compound to immature female rats (n=4) in the absence of 60 microg coinjected estradiol after 5 hours. Format: ADME, organism-based. The method, boiled down:
as §2

Molecules are shown by their SMILES.

Regarding `CCO[C@H]1C[C@]2(C)[C@@H](O)[C@H](I)C[C@H]2[C@@H]2CCc3cc(O)ccc3[C@H]21`, the ID/g is given as 0.17% in the data set on Rattus norvegicus [1]; 0.25% in the data set on Rattus norvegicus [2]; 7.85% in the data set on Rattus norvegicus [3]; 0.91% with Rattus norvegicus [4]; 0.04% in the data set on Rattus norvegicus [5]; 0.68% in the data set on Rattus norvegicus [6]. The ID/g with Rattus norvegicus [7] was determined as 0.39%.
As to `C[C@@H]1Cc2cc(O)ccc2[C@H]2CC[C@]3(C)[C@@H](O)[C@H](I)C[C@H]3[C@H]12`, the ID/g is recorded as 4.32% in the data set with Rattus norvegicus [8]; 0.51% with Rattus norvegicus [9]; 0.03% in the data set with Rattus norvegicus [10]; 0.28% in the data set on Rattus norvegicus [11]; 0.41% with Rattus norvegicus [12].
